The list is not random: actives were taken first. Their share in the collection is about 2.5%.
TAG inh: inhibitors of triacylglycerol accumulation, primary screen, cell-based, uHTS, fluorescence, H9c2; H9c2 cells, Nile Red lipid (TAG) fluorescence; cells loaded with 200 µM oleic acid; actives 0.66% (n = 230,000); inhibition, % at 12.5 µM;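 active = pattern-corrected inhibition of lipid staining of at least 50% with the nuclear-stain viability signal not falling by more than 50%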;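 note: 0% = DMSO wells and 100% = triacsin C control wells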
SR-BI DiI-HDL act: activators of SR-BI mediated DiI-HDL uptake, primary screen, ldlA[mSR-BI] CHO cells, DiI fluorescence; 3 h; 100 = double the neutral-control signal; activation, % at 12.5 µM; actives 0.096% (n = 320,000);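 active = mean replicate activation of at least 60% and every replicate at or above 60%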;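 note: 0% = median plate neutral-control signal and 100% = twice that signal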
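system = CHO ldlA[mSR-BI] cells, LDL receptor-null, SR-BI overexpressing | medium = Ham's F12 with 0.5% BSA, HEPES 25 mM, pH 7.4 | probe or stimulus = DiI-HDL 10 µg/mL | compound dosing = single-point compound dose | incubation = compound exposure 3 h, 37 °C | technique = DiI fluorescence, bottom read | read-out = cell-associated DiI fluorescence as measure of HDL uptake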
Vif imaging: HIV Vif self-association inhibitors, primary screen, imaging, HEK293T, single point | HEK293T cells, Vif self-association by quenched fluorescence, 24 h | inhibition, % at 7.49 µM | actives 0.35% (n = 340,000); in the data active = inhibition above about 50%, passing the limit was not always enough
SMARCA2 activ: SMARCA2 (BRM) function activators, primary screen, cell-based, luminescence, high throughput | MG213 cells, MMTV-luciferase reporter, dexamethasone, overnight | activation, % at 9.1 µM | actives 1% (n = 370,000) | AID 652017, 2013; in the data active = activation above about 7.8%;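 note: 0% = vehicle wells and 100% = reference activator wells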
SR-BI DiI inh: inhibitors of SR-BI mediated HDL lipid uptake, primary screen, ldlA[mSR-BI] cells, fluorescence, single point. Scavenger receptor class B member 1 (Mus musculus), Q61009. ldlA[mSR-BI] CHO cells, DiI-HDL uptake fluorescence, 3 h. inhibition, % at 12.5 µM. actives 0.96% (n = 320,000);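 active = mean replicate inhibition of at least 70% and a set share of replicates each scoring 70 or more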;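 note: 0% = median of neutral control wells and 100% = median of positive control wells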
Target sequence (Q61009 whole entry, looked up): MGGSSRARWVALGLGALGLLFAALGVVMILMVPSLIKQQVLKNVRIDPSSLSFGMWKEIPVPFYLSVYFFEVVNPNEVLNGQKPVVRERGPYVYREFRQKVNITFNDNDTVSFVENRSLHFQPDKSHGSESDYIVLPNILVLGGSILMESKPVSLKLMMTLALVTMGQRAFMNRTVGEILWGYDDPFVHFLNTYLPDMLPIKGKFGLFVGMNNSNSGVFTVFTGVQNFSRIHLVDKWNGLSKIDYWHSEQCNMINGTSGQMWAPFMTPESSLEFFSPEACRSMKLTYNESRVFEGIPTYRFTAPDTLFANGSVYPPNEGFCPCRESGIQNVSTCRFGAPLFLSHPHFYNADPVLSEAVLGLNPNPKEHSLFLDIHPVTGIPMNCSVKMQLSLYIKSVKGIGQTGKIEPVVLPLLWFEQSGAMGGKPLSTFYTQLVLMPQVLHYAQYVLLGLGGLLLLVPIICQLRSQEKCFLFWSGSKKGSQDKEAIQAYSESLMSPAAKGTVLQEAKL
SMARCA2 conf: SMARCA2 (BRM) function activators, confirmation, cell-based, luminescence, triplicate. shares compounds with SMARCA2 activ. MG213 cells, MMTV-luciferase with dexamethasone, overnight; MG213 cells expressing E1A, Rb sequestered; DMSO wells 0%, reference activator 100%. activation, % at 9.1 µM. actives 30% (n = 3,500);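 active = activation above its plate's cutoff, the mean activation of tested wells plus 3 SD, cut at about 7.9% in these data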
GAL4-VP16 Luc: GAL4-VP16 luciferase reporter activation, counter-screen for SMARCA2 (BRM) activator project, cell-based, pG5luc, luminescence, high throughput. shares compounds with SMARCA2 activ. HEK293 GAL4-VP16 pG5luc reporter; scaled: DMSO wells 0%, SAHA wells 100%. activation, % at 9.1 µM. actives 41% (n = 3,500). AID 686939, 2013;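 active = activation above the solvent-only control well mean plus 3 SD, averaged across control plates, cut at about 5.2% in these data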
Active calls of the source: *; / = no result given.

SMILES	TAG inh	SR-BI DiI-HDL act	Vif imaging	SMARCA2 activ	SR-BI DiI inh	SMARCA2 conf	GAL4-VP16 Luc
COc1ccc(Cc2nnc(NC(=O)c3ccc(OC)c(OC)c3)s2)cc1	-9.0	-11.6	12.6	-3.5	11.6	/	/
Cn1ccnc1C(=O)c1ccc(S(=O)(=O)N2CCCC2)cc1	16.2	3.7	-4.1	0.9	-3.7	/	/
CCOc1ccc(Cl)cc1/C=C1/C(=O)ON=C1C	/	15.3	5.5	8.0*	-15.3	4.7	1.1
Cc1nc2cc(-c3cccc(F)c3)nn2c(C)c1CCC(=O)NC(C)c1ccc2c(c1)OCCO2 (stereo not given)	31.0	-56.1	-5.3	-2.7	56.1	/	/
CN1C(=O)C(O)(C2COC(C)(C)CC2=O)c2ccccc21 (stereo not given)	-2.1	/	7.2	0.0	/	/	/
O=C(Nc1cccc([N+](=O)[O-])c1)NC1CCCCN(Cc2ccc(Cl)cc2)C1=O (stereo not given)	/	/	/	-3.8	/	/	/
O=C(CC(Nc1ccccc1Cl)C(=O)O)c1ccccc1 (stereo not given)	4.8	10.9	-0.8	2.1	-10.9	/	/
N#C/C(=C(/O)c1ccc(F)cc1)c1nc2ccccc2s1	-18.0	-14.1	-18.3	8.8*	14.1	-3.2	8.9*
COC(=O)[C@]12C[C@H](CC(=O)NCC3CCCCC3)C(=O)N(CCC3=CCCCC3)C1=C[C@H](COCc1ccccc1)O[C@@H]2C	/	/	/	-1.4	/	/	/
C[C@H](OC(=O)NCc1ccc(C(F)(F)F)cc1)[C@@H]1O[C@@]2(C)CCC[C@@H]1O2	-24.2	7.6	-6.5	0.4	-7.6	/	/
O=C(Oc1ccccc1/C=C\C(=O)c1cc2ccccc2o1)c1ccccc1	/	2.3	9.2	8.7*	-2.3	2.0	9.6*
O=C(Nc1ccc(Br)cc1)OCCCN1CCC2(CCCCC2)C1=O	/	/	/	-5.3	/	/	/
COc1ccc(N2CCN(c3ccc(NC(=O)c4ccc5c(c4)OCO5)cc3C#N)CC2)cc1	-4.4	6.7	-4.1	/	-6.7	/	/
Cc1cccc(NC(=O)c2ccc([N+](=O)[O-])o2)n1	7.6	1.5	14.1	11.4*	-1.5	15.1*	2.8
O=C(CNC(=O)c1ccccc1)OCc1nc2ccccc2s1	3.8	19.6	2.3	13.6*	-19.6	4.7	6.3*
Cc1ccc(NC(=O)C2C(C(=O)O)C3C=CC2C32CC2)cc1 (stereo not given)	/	18.8	7.4	9.8*	-18.8	-1.4	1.8
COc1ccc(C2Nc3ccccc3C(=O)N2c2ccc(C)cc2)cc1COc1ccccn1 (stereo not given)	/	-19.9	0.2	13.8*	19.9	12.4*	5.0
O=c1[nH]sc2ccccc12	8.6	1.5	3.6	8.9*	-1.5	-0.2	1.8
CC(=O)c1c(C)nc(-c2ccc(Cl)cc2)nc1N	25.8	-9.4	1.1	10.4*	9.4	2.9	10.7*
Nc1ccn([C@@H]2O[C@H](C(=O)N[C@H](Cc3ccccc3)C(=O)N3CCSC3)[C@@H](O)[C@H]2O)c(=O)n1	/	/	/	-2.6	/	/	/
O=C(CSc1nnc(NC(=O)c2ccccc2)s1)NCC1CCCO1 (stereo not given)	5.2	6.7	-7.6	9.4*	-6.7	1.5	6.5*
CN(C)NC1=CC(=[N+]2CCCC2)CC(C)(C)C1	0.8	-10.5	8.8	-0.3	10.5	/	/
O=C(Nc1ccsc1C(=O)O)c1ccc(Cl)cc1	/	-12.2	-6.6	8.7*	12.2	10.1*	8.7*
O=C(Nc1ccccc1)Nc1nc2ncccn2c1-c1ccc(F)cc1	/	/	/	14.1*	/	3.6	4.4
O=C(NCc1c(F)cccc1F)C1CCCN(c2ncccn2)C1 (stereo not given)	/	/	/	-2.3	/	/	/
SMILES	TAG inh	SR-BI DiI-HDL act	Vif imaging	SMARCA2 activ	SR-BI DiI inh	SMARCA2 conf	GAL4-VP16 Luc
C[C@H]1CN([C@@H](C)CO)C(=O)Cc2cc(NC(=O)CCC(F)(F)F)ccc2O[C@H]1CN(C)S(=O)(=O)c1ccc(F)cc1	/	-17.5	/	0.9	17.5	/	/
COc1ccc(NC(=O)c2ccc(-c3ccc(C(C)=O)cc3)o2)cn1	-6.0	-60.7	0.4	12.2*	60.7	0.2	3.5
COc1cc(OC)cc(N2CCN(S(=O)(=O)c3ccc(-n4cnnn4)cc3)CC2)c1	/	6.3	-2.2	9.6*	-6.3	0.6	1.6
CC(Sc1nnc(NC2CCCCC2)s1)C(=O)Nc1ccc2c(c1)C(=O)c1ccccc1C2=O (stereo not given)	/	-50.6	-1.8	10.0*	50.6	2.6	12.0*
COc1ccccc1NS(=O)(=O)c1ccc2oc(N)nc2c1	/	18.4	6.5	10.6*	-18.4	-0.4	2.5
C[C@H]1COc2cc(Br)ccc2S(=O)(=O)N1Cc1cn(Cc2ccc(F)cc2)nn1	/	/	/	-0.3	/	/	/
Cc1ccc2[nH]c(=O)c(COC(=O)c3cccs3)cc2c1	/	15.4	-28.0	8.6*	-15.4	-1.9	-0.9
O=C(COC(=O)C1COc2ccccc2O1)Nc1ccc(Cl)cc1 (stereo not given)	7.8	/	3.6	-1.2	-49.6	/	/
CN1CCN(C(=O)c2cn(C)c3ccc(S(=O)(=O)N(C)C4CCCCC4)cc3c2=O)CC1	/	15.1	2.3	8.5*	-15.1	-1.6	2.1
CCCCN1C(=O)N(c2nnc(C(C)(C)C)s2)C(O)C1c1ccc(C)cc1 (stereo not given)	2.1	5.6	-7.5	10.4*	-5.6	-1.2	1.6
Cc1ccc(C(=O)NC2=NCCS2)cc1	/	/	/	8.8*	/	7.2	13.4*
Cc1c(C(=O)NCc2cccs2)oc2ccc(Br)cc12	-12.6	-12.6	-18.5	4.4	12.6	/	/
Fc1ccc(-[n+]2nc(Nc3ccccc3)sc2-c2c3ccccc3cc3ccccc23)cc1	/	-32.2	/	-1.7	32.2	/	/
CCOC(=O)Cc1csc(NC(=O)c2cc(OC)cc(OC)c2)n1	-3.6	-56.0	/	-3.1	56.0	/	/
N#Cc1ccccc1OCC(=O)Nc1ccc2c(c1)OCCO2	0.3	6.9	-0.7	8.5*	-6.9	4.5	6.3*
Cc1ccc(-n2c(SCC(=O)c3ccc4ccccc4c3)nnc2-c2cccnc2)cc1	/	/	/	-1.2	/	/	/
CCCc1ncc(C[n+]2ccccc2C)c(N)n1	4.0	-4.5	-8.3	9.1*	4.5	-0.8	0.6
O=S(=O)(c1ccccc1)N1CCCc2nc(-c3ccc(Br)cc3)ccc21	/	/	/	-9.3	/	/	/
CCOC(=O)c1ccc(/C=C2/C=C(c3ccccc3)N(c3ccc(Cl)c(C(=O)O)c3)C2=O)cc1	/	2.4	3.8	11.5*	-2.4	-2.2	-1.1
CCOC(=O)c1cnc(SCC(=O)c2ccc(C)cc2)nc1N	-20.7	-15.9	-3.4	0.9	15.9	/	/
COc1ccc(C2(SCC(N)C(=O)O)c3ccccc3-c3ccccc32)cc1 (stereo not given)	-4.4	-0.3	-1.3	-1.7	0.3	/	/
CN1CCc2c(c3ccccc3n2Cc2ccccc2)C1	8.0	2.5	-1.3	-1.7	-2.5	-2.0	1.6
O=C1/C(=C/c2cccs2)CCC/C1=C\c1cccs1	-6.9	-11.8	-4.4	4.6	11.8	/	/
